The record followed here is article PMC4681656 (Organic & biomolecular chemistry, 2016).

“Also recorded” adds a separate entry of the source. Some results are limits rather than exact numbers.

The target of assay [1] is vimentin rod domain (residues 99-411) (Homo sapiens, UniProt P08670). Kind of assay: Vimentin-arylquin binding assay by intrinsic arylquin fluorescence. Particulars: fluorescence titration.
In the next assay the target is hERG potassium channel (Homo sapiens, UniProt Q12809). Kind of assay: [3H]-dofetilide binding assay with hERG-HEK293 cell membranes. Background: hERG is a cardiac potassium channel; its block is linked to QT prolongation.
hERG potassium channel, sequence (Q12809 whole entry): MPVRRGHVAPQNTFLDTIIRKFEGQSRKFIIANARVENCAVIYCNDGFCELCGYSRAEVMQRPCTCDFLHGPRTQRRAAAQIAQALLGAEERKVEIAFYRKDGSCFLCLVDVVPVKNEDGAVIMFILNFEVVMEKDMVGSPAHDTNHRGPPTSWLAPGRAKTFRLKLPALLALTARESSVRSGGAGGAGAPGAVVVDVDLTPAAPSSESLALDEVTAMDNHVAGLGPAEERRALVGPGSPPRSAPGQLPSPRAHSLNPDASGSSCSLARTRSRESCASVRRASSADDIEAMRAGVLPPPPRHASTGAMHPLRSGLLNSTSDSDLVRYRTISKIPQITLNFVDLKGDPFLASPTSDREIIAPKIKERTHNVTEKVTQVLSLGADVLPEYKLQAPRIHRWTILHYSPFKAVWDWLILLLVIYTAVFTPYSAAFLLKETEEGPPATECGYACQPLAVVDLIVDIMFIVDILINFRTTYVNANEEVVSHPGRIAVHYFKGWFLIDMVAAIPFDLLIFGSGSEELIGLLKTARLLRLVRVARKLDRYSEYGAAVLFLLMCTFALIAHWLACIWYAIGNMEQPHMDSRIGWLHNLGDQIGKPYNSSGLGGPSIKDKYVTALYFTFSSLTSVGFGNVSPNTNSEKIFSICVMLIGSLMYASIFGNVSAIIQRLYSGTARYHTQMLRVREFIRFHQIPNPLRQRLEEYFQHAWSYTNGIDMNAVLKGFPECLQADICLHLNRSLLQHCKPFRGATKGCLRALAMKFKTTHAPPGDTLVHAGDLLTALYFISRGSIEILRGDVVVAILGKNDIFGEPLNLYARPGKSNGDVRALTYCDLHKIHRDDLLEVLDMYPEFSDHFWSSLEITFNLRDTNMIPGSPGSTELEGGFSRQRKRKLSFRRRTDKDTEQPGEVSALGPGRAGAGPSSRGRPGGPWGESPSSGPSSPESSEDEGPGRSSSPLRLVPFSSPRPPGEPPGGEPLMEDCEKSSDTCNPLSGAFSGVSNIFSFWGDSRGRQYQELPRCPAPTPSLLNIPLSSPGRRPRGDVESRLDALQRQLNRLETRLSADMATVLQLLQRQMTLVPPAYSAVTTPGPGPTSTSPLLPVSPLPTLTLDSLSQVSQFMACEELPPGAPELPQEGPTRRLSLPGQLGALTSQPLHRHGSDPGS
The test system of assay [2] is Par-4 secretion from mouse fibroblasts. It counts as cell-based. Particulars: for fold induction at 0.5 µM: Mus musculus, Fibroblast, 24 h, read-out: Ratio of Par-4 Secretion by Arylquin Relative to Vehicle. The procedure, abridged:
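Cells exposed to test compound for 24 h. Conditioned medium and lysates were analysed by quantitative Western blot for Par-4 and Col1A1, with Col1A1 used to normalise secreted Par-4. Experiments were run in triplicate; data are mean ± standard deviation of at least three experiments, with Student t test.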

What is called IC50 is the concentration that gives 50% inhibition.

vimentin rod domain (residues 99-411), sequence (P08670 99-411): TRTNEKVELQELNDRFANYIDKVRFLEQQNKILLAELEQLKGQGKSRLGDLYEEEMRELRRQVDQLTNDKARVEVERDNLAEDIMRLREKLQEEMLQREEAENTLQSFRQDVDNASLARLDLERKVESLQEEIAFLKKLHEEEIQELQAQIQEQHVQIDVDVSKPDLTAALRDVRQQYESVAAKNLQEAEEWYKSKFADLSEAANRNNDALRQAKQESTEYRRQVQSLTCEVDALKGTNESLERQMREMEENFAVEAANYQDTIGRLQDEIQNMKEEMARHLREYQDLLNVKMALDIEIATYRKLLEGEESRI

`CN(C)c1ccc2cc(-c3ccccc3F)c(N)nc2c1` [1a, 3-(2-Fluorophenyl)-N^7,N^7-dimethylquinoline-2,7-diamine]: the Stoichiometry at saturation in assay [1] is 3-4 molecules per monomer of the rod domain.
Take `CN(C)c1ccc2cc(-c3cccc(F)c3)c(N)nc2c1` [1d, 3-(3-Fluorophenyl)-N^7,N^7-dimethylquinoline-2,7-diamine]: the IC50 at hERG potassium channel is 1.59 ± 0.39 µM.
Take `CN(C)c1ccc2cc(-c3ccc(F)cc3)c(N)nc2c1` [1f, 3-(4-Fluorophenyl)-N^7,N^7-dimethylquinoline-2,7-diamine]: the IC50 on hERG potassium channel stood at 30.2 ± 10.3 µM.
As to `CN(C)c1ccc2cc(-c3c(F)cccc3Cl)c(N)nc2c1` [1n, 3-(2-Chloro-6-fluorophenyl)-N^7,N^7-dimethylquinoline-2,7-diamine], the fold induction at 0.5 µM in assay [2] was determined as 2.4.
Consider `CN(C)c1ccc2cc(-c3c(Cl)cccc3Cl)c(N)nc2c1` [1o, 3-(2,6-Dichlorophenyl)-N^7,N^7-dimethylquinoline-2,7-diamine], for which, in assay [2], the fold induction at 0.5 µM was determined as 2.4.
Regarding `COc1ccccc1-c1cc2ccc(N(C)C)cc2nc1N` [1r, 3-(2-Methoxyphenyl)-N^7,N^7-dimethylquinoline-2,7-diamine], the fold induction at 0.5 µM in assay [2] was determined as 1.7.
As to `CN(C)c1ccc2cc(-c3ccccc3F)c(=O)[nH]c2c1` [compound 2, 7-(N,N-Dimethylamino)-3-(2-fluorophenyl)quinolin-2(1H)-one], the fold induction at 0.5 µM in assay [2] was 1.1. Further, at hERG potassium channel, the IC50 is greater than 100 µM.
With `CN(C)c1ccc2cc3c(nc(N)c4ccccc43)nc2c1` [compound 5, N^9,N^9-Dimethyldibenzo[b,f][1,8]naphthyridine-5,9-diamine], in assay [2], the “Par-4 secretion activity (in words)” value is “inactive”.
Consider `CN(C)c1ccc2cc3c(nc2c1)[nH]c(=O)c1ccccc13` [compound 6, 9-(N,N-Dimethylamino)dibenzo[b,f][1,8]naphthyridin-5(6H)-one], for which the “Par-4 secretion activity (in words)” value in assay [2] is “inactive”.
With `CN(C)c1ccc2cc(-c3ccccc3F)c(=S)[nH]c2c1` [compound 7, 7-(N,N-Dimethylamino)-3-(2-fluorophenyl)quinoline-2(1H)-thione], in assay [2], the fold induction at 0.5 µM is 1.7. At hERG potassium channel, the half-inhibitory concentration (IC50) is greater than 100 µM.
In the same order, the values of `CN(C)c1ccc2cc(-c3ccccc3F)c(N3CCOCC3)nc2c1` [compound 10, 3-(2-Fluorophenyl)-N,N-dimethyl-2-morpholinoquinolin-7-amine] are 1.8 and 23.3 ± 3.05 µM.
Turning to `CN1CCN(c2nc3cc(N(C)C)ccc3cc2-c2ccccc2F)CC1` [compound 11, 3-(2-Fluorophenyl)-N,N-dimethyl-2-(4-methylpiperazin-1-yl)quinolin-7-amine], the “Par-4 secretion activity (in words)” value in assay [2] was “high levels of Par-4 secretion”.
As for `Nc1nc2ccccc2cc1-c1ccccc1F` [compound 12, 3-(2-Fluorophenyl)quinolin-2-amine], in assay [2], the “Par-4 secretion activity (in words)” value is given as “high levels of Par-4 secretion” and the fold induction at 0.5 µM worked out at 2.8. The compound further came in with an IC50 on hERG potassium channel of 14.6 ± 5.82 µM.
For the compound `Nc1nc2cccc(F)c2cc1-c1ccccc1F` [compound 13, 5-Fluoro-3-(2-fluorophenyl)quinolin-2-amine], the “Par-4 secretion activity (in words)” value in assay [2] is “equipotent to 1a”.
Same read-out and setting: to `Nc1nc2ccc(Cl)cc2cc1-c1ccccc1F` [compound 16, 6-Chloro-3-(2-fluorophenyl)quinolin-2-amine] belongs “equipotent to 1a”.
`Nc1nc2cc(Cl)ccc2cc1-c1ccccc1F` [compound 17, 7-Chloro-3-(2-fluorophenyl)quinolin-2-amine]: the “Par-4 secretion activity (in words)” value in assay [2] is listed as “did not induce Par-4 secretion”. Moreover, in assay [1] (arylquin at 1 μM), the “Binding to vimentin rod domain (in words)” value is recorded as “did not bind the vimentin rod domain to a measurable extent; also recorded: fluorescence signal did not change in the titration”.
